Experimental data collected from several papers.
Protocols differ between the studies behind these lines.
Target: Protein kinase C delta type (PRKCD, Homo sapiens, UniProt Q05655)

Compound | effect on | method | tested at | remaining binding
FC(F)(F)Oc1cccc(-c2cnc3ccc(-c4ccncc4)nn23)c1 | cell-free assay | competition with immobilised ligand | 5 µM | 71%
O=C(N[C@H]1CCCCC/C=C\C2C[C@@]2(C(=O)O)NC(=O)[C@@H]2C[C@@H](Oc3ccncc3)CN2C1=O)OC1CCCC1 (stereo partly drawn) | cell-free assay | competition with immobilised ligand | 1 µM | 100%
O=C(c1ccc(Nc2nccc(-c3cc4ccccc4s3)n2)cc1)N1CCC(N2CCCC2)CC1 | binding | competition with immobilised ligand | 1 µM | 86%
CCCOc1ccc([C@@H]2[C@@H](C(=O)O)[C@H](c3ccc4c(c3)OCO4)CN2CC(=O)Nc2c(CC)cccc2CC)cc1 | cell-free assay | competition with immobilised ligand | 1 µM | 100%
COc1cnc(Nc2cccc(S(N)(=O)=O)c2)nc1N1CCN(c2ccccc2)C(=O)C1 | binding | competition with immobilised ligand | 1 µM | 100%
CN(CCCC(F)(F)F)c1nccc(-c2cnn3ncccc23)n1 | binding | – | 1 µM | 90%
O=C(NCCCN1CCOCC1)c1ccc(Nc2ncc(Cl)c(-c3ccc(Cl)s3)n2)cc1 | binding | competition with immobilised ligand | 1 µM | 81%
C=CC(=O)N1CCC(C(=O)NCC(=O)N2CCN(c3nc(-c4cnc(N)nc4C(F)F)nc(N4CCOCC4)n3)CC2)CC1 | binding | competition with immobilised ligand | 1 µM | 100%
CN(C)c1ncc(F)c(-c2cnn3ncccc23)n1 | binding | – | 1 µM | 100%
Nc1ncc2c(n1)-c1c([nH]c3ccc(C#CC4CC4)cc13)CCCC2 | binding | competition with immobilised ligand | 1 µM | 97%
Cc1cc(C)c(-n2ccn3nc(-c4cccnc4)cc23)cc1NC(=O)c1cc(C#N)cc(S(F)(F)(F)(F)F)c1 | cell-free assay | competition with immobilised ligand | 0.1 µM | 93.1%
C[C@@H]1CCN(c2nccc(-c3cnn4ncccc34)n2)C1 | binding | – | 1 µM | 100%
CS(=O)(=O)N1CCCC(NC(=O)[C@H](CCC2CCCCC2)NC(=O)c2ccc(CNc3ncnc4c3nnn4-c3ccccc3)cc2)C1 (stereo partly drawn) | cell-free assay | competition with immobilised ligand | 0.1 µM | 80%
O=C(Nc1c[nH]nc1C(=O)NC1CCNCC1)c1cc(F)cc(F)c1 | binding | competition with immobilised ligand | 1 µM | 100%
N[C@H]1CCN(c2nccc(-c3cnn4ncccc34)n2)C1 | binding | – | 1 µM | 100%
COc1cnc(Nc2cccc(S(N)(=O)=O)c2)nc1N1CCN(c2ccccc2)CC1 | binding | competition with immobilised ligand | 1 µM | 100%
CN1CCN(c2cnc3c(C4CCN(C(=O)c5ccc(OC(F)(F)F)cc5N)CC4)ncnc3c2)CC1 | cell-free assay | competition with immobilised ligand | 1 µM | 100%
Cc1cnn2ncc(-c3ccnc(N(C)C)n3)c2c1 | binding | – | 1 µM | 100%
O=C(c1ccc(Nc2ncc(Cl)c(-c3cc4ccccc4s3)n2)cc1)N1CCC(N2CCCC2)CC1 | binding | competition with immobilised ligand | 1 µM | 32%
COc1ccc2c(O[C@@H]3C[C@H]4C(=O)N[C@]5(C(=O)O)CC5/C=C\CCCCC[C@H](NC(=O)OC5CCCC5)C(=O)N4C3)cc(-c3csc(NC(=O)C(C)C)n3)nc2c1C (stereo partly drawn) | cell-free assay | competition with immobilised ligand | 1 µM | 84%
CN(C)c1nccc(-c2cnn3ncccc23)n1 | binding | – | 1 µM | 100%
